From ChEMBL document CHEMBL1154557, “Induction of choline acetyltransferase activity in cholinergic neurons by stolonidiol: structure-activity relationship” (J Nat Prod, 2000)
The source made the active and inactive calls. No cut-off for these calls is given here.

Columns and labels:
[1] = target: T1, Choline O-acetyltransferase (Rattus norvegicus) (UniProt P32738); experiment: Induction of ChAT activity in rat forebrain cells at 0.1 ug/mL relative to control; assay type: cell-based
T1 sequence (whole entry): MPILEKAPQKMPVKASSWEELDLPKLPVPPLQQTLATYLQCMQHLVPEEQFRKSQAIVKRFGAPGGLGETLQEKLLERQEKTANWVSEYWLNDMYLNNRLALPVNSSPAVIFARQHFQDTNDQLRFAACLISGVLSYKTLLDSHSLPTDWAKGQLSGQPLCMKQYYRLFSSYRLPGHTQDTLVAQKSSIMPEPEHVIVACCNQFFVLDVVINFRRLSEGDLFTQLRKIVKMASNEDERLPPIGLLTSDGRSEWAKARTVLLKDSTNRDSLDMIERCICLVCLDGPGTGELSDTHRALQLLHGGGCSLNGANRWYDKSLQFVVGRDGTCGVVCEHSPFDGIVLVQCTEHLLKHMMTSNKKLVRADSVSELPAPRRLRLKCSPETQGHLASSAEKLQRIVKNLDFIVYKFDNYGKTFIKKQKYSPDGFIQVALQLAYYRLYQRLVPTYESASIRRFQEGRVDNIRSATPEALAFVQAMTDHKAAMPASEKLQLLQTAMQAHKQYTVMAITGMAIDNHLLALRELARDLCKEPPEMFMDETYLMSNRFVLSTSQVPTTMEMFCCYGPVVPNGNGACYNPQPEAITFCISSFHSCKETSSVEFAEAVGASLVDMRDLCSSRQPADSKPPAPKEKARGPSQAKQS
How it was run: (§1)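 Basal forebrain from E17–19 rat embryos, papain-dissociated, plated at 1 × 10^6 cells/well in DMEM/F12 with 5% FBS and 5% horse serum. After 7 days of preculture, cells were exposed for 3 days. Lysate (1% Triton X-100, pH 6.8 Tris) was incubated with 25 µM [14C]acetyl-CoA and 8 mM choline with eserine for 1 h at 37 °C. Extracted [14C]ACh was counted. Results are % of control, n = 3.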

[2] = target: T1, Choline O-acetyltransferase (Rattus norvegicus); experiment: Induction of ChAT activity in rat forebrain cells at 1 ug/mL relative to control; assay type: cell-based; how it was run: as §1
[3] = target: T1, Choline O-acetyltransferase (Rattus norvegicus); experiment: Induction of ChAT activity in rat forebrain cultured cells at 0.01 ug/mL after 3 days relative to control; assay type: cell-based; how it was run: as §1
[4] = target: T2, Choline O-acetyltransferase (Mus musculus) (UniProt Q03059); experiment: Induction of ChAT activity in mouse SN49 cultured cells at 0.01 ug/mL after 3 days relative to control; assay type: cell-based
T2 sequence (whole entry): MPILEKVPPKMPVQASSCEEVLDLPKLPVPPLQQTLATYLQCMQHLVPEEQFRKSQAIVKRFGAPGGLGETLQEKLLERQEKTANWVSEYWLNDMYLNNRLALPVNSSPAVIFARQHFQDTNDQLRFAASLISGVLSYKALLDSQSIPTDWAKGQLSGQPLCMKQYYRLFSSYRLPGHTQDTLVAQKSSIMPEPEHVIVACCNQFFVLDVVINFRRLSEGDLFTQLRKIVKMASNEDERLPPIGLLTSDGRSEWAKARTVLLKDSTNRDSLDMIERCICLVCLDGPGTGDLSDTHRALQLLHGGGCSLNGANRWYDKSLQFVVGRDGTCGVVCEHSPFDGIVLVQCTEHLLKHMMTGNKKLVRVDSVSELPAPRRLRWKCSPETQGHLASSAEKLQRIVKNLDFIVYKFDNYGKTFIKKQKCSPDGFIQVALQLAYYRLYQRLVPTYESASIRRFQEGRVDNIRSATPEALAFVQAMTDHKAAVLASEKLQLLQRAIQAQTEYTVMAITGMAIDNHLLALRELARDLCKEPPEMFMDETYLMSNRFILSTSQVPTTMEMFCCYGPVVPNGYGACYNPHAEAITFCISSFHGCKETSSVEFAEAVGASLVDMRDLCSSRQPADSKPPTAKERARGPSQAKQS
How it was run: (§2)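 Mouse septal SN49 hybrid cells were grown in DMEM with 10% FBS and plated at 2 × 10^5 cells/well. After 24 h at 37 °C, compound was added for a further 48 h. ChAT was measured in Triton lysates as [14C]acetylcholine formed from 25 µM [14C]acetyl-CoA and 8 mM choline chloride (0.1 mM eserine, 37 °C, 1 h) by scintillation counting. Results are % of control, n = 3, with Dunnett test.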

[5] = target: T1, Choline O-acetyltransferase (Rattus norvegicus); experiment: Induction of ChAT activity in rat forebrain cultured cells at 0.1 ug/mL after 3 days relative to control; assay type: cell-based; how it was run: as §1
[6] = target: T1, Choline O-acetyltransferase (Rattus norvegicus); experiment: Induction of ChAT activity in rat forebrain cultured cells at 1 ug/mL after 3 days relative to control; assay type: cell-based; how it was run: as §1
[7] = target: T2, Choline O-acetyltransferase (Mus musculus); experiment: Induction of ChAT activity in mouse SN49 cultured cells at 1 ug/mL after 3 days relative to control; assay type: cell-based; how it was run: as §2
[8] = target: T1, Choline O-acetyltransferase (Rattus norvegicus); experiment: Induction of ChAT activity in rat forebrain cultured cells at 10 ug/mL after 3 days relative to control; assay type: cell-based; how it was run: as §1
[9] = target: T2, Choline O-acetyltransferase (Mus musculus); experiment: Induction of ChAT activity in mouse SN49 cultured cells at 0.1 ug/mL after 3 days relative to control; assay type: cell-based; how it was run: as §2
[10] = target: T2, Choline O-acetyltransferase (Mus musculus); experiment: Induction of ChAT activity in mouse SN49 cultured cells at 10 ug/mL after 3 days relative to control; assay type: cell-based; how it was run: as §2
Rattus norvegicus [11] = species: Rattus norvegicus; experiment: Induction of ChAT mRNA expression in rat forebrain cells at 0.1 ug/mL after 6 hrs by RT-PCR method; assay type: functional, cell-based
How it was run: (§3)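 Cultured rat embryo basal forebrain cells were exposed for 6 h. ChAT mRNA was assessed by RT-PCR, and ethidium bromide-stained products were quantified by optical scanning as relative intensities.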

Rattus norvegicus [12] = species: Rattus norvegicus; experiment: Induction of ChAT mRNA expression in rat forebrain cells at 1 ug/mL after 6 hrs by RT-PCR method; assay type: functional, cell-based; how it was run: as §3
[13] = Cytotoxicity against rat forebrain cells at 10 ug/mL; assay type: cell-based
[14] = Cytotoxicity against rat basal forebrain cells at 10 ug/mL

Activity [1] | Activity [2] | Structure (SMILES) | also measured
116% | 173% | C=C1CC[C@@H]2O[C@]2(COC(=O)c2ccccc2)C[C@H]2O[C@@]23[C@H](C(C)(C)O)CC[C@@]3(C)CC1 | –
108% | 143% | C=C1CC[C@@H]2O[C@]2(COC(=O)CCCCCCCCCCC)C[C@H]2O[C@@]23[C@H](C(C)(C)O)CC[C@@]3(C)CC1 | –
109% | 104% | COC1(OC)CC[C@@H]2O[C@]2(CO)C[C@H]2O[C@@]23[C@H](C(C)(C)O)CC[C@@]3(C)CC1 | –
89.2% | 92.3% | C=C1CC[C@@H](OC)[C@@](O)(CO)C[C@H]2O[C@@]23[C@H](C(C)(C)O)CC[C@@]3(C)CC1 | –
109% | 122% | C=C1CC/C=C(/CO)C/C=C2\[C@H](C(C)(C)O)CC[C@@]2(C)CC1 | –
139% | 164% | C=C1CC[C@@H]2O[C@]2(COC(=O)CCCCC)C[C@H]2O[C@@]23[C@H](C(C)(C)O)CC[C@@]3(C)CC1 | –
127% | 231% | C=C1CC[C@@H]2O[C@]2(CO)C[C@H]2O[C@@]23[C@H](C(C)(C)O)CC[C@@]3(C)CC1 [STOLONIDIOL] | Activity [3]: 130%; Activity [4]: 146%; Activity [5]: 178%; Activity [6]: 139%; Activity [7]: 145%; Activity [8]: 38.2%; Activity [9]: 142%; Activity [10]: 92.7%; Activity (Rattus norvegicus [11]): Active; Activity (Rattus norvegicus [12]): Active; Activity [13]: Toxic; Activity [14]: Toxic
97.6% | 174% | C=C1CC[C@@H]2O[C@]2(COC(=O)CCCCCCCCCCCCC)C[C@H]2O[C@@]23[C@H](C(C)(C)O)CC[C@@]3(C)CC1 | –
118% | 179% | C=C1CC[C@@H]2O[C@]2(COC(=O)CCC)C[C@H]2O[C@@]23[C@H](C(C)(C)O)CC[C@@]3(C)CC1 | –
11.5% | 161% | C=C1CC[C@@H]2O[C@]2(COC(C)=O)C[C@H]2O[C@@]23[C@H](C(C)(C)O)CC[C@@]3(C)[C@H](OC(C)=O)C1 | –
96.7% | 95.3% | C=C1CC[C@@H](Cl)[C@@](O)(COC(=O)c2ccc(Br)cc2)C[C@H]2O[C@@]23[C@H](C(C)(C)O)CC[C@@]3(C)CC1 | –
89.2% | 210% | C=C1CC[C@@H]2O[C@]2(COC(C)=O)C[C@H]2O[C@@]23[C@H](C(C)(C)O)CC[C@@]3(C)CC1 | –
